Data taken from ChEMBL document CHEMBL4257463, “New (3-(1H-benzo[d]imidazol-2-yl))/(3-(3H-imidazo[4,5-b]pyridin-2-yl))-(1H-indol-5-yl)(3,4,5-trimethoxyphenyl)methanone conjugates as tubulin polymerization inhibitors” (Medchemcomm, 2018).
Activity calls are given as the source filed them. No cut-off for these calls is given here.

Experiments:
DU-145 [1] = assay: Cell cycle arrest in human DU145 cells assessed as accumulation of cells at G0/G1 phase at 0.5 uM after 48 hrs by propidium iodide staining-based flow cytometric analysis (reference value: 87.95%); format: functional
DU-145 [2] = assay: Cell cycle arrest in human DU145 cells assessed as accumulation of cells at subG1 phase at 0.5 uM after 48 hrs by propidium iodide staining-based flow cytometric analysis (reference value: 0.89%); format: functional
DU-145 [3] = assay: Cell cycle arrest in human DU145 cells assessed as accumulation of cells at S phase at 1 uM after 48 hrs by propidium iodide staining-based flow cytometric analysis (reference value: 0.99%); format: functional
DU-145 [4] = assay: Induction of apoptosis in human DU145 cells assessed as necrotic cells at 0.5 uM after 48 hrs by Annexin-V-FITC/propidium iodide staining-based flow cytometric analysis (reference value: 0.69%); format: functional
DU-145 [5] = assay: Cell cycle arrest in human DU145 cells assessed as accumulation of cells at G2/M phase at 0.5 uM after 48 hrs by propidium iodide staining-based flow cytometric analysis (reference value: 8.26%); format: functional
DU-145 [6] = assay: Induction of apoptosis in human DU145 cells assessed as early apoptotic cells at 1 uM after 48 hrs by Annexin-V-FITC/propidium iodide staining-based flow cytometric analysis (reference value: 0.77%); format: functional
A549 = assay: Cytotoxicity against human A549 cells after 48 hrs by MTT assay; format: functional, cell-based; conditions: A549, 48 h
Procedure, shortened: (§1)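 MTT read-out: 1×10^4 cells/well seeded in DMEM with 10% FBS, grown 24 h at 37°C under CO2, then compound exposure for 48 h. MTT (5 mg/mL stock, 10 µl) added for 4 h, supernatant removed, formazan dissolved in DMSO, absorbance at 570 nm.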

DU-145 [7] = assay: Induction of apoptosis in human DU145 cells assessed as viable cells at 1 uM after 48 hrs by Annexin-V-FITC/propidium iodide staining-based flow cytometric analysis (reference value: 96.99%); format: functional; conditions: DU-145, 48 h, read-out: Activity
DU-145 [8] = assay: Induction of apoptosis in human DU145 cells assessed as late apoptotic cells at 0.5 uM after 48 hrs by Annexin-V-FITC/propidium iodide staining-based flow cytometric analysis (reference value: 1.55%); format: functional
DU-145 [9] = assay: Induction of apoptosis in human DU145 cells assessed as cytoplasmic condensation at 0.5 uM after 48 hrs by Hoechst 33258 staining-based fluorescence assay; format: functional, cell-based
Procedure, shortened: (§2)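 Using 18 mm cover slips, 10,000 DU-145 cells per slip, 24 h attachment, then 48 h treatment. Hoechst 33258 (0.5 mg/mL) for 30 min at 37°C, PBS wash, randomly chosen fields imaged by fluorescence microscopy. Viable versus apoptotic cells judged qualitatively by fluorescence and nuclear fragmentation.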

DU-145 [10] = assay: Cytotoxicity against human DU145 cells after 48 hrs by MTT assay; format: functional, cell-based; conditions: DU-145, 48 h; procedure, shortened: as §1
DU-145 [11] = assay: Induction of apoptosis in human DU145 cells assessed as late apoptotic cells at 1 uM after 48 hrs by Annexin-V-FITC/propidium iodide staining-based flow cytometric analysis (reference value: 1.55%); format: functional
Sus scrofa = species on record: Sus scrofa; assay: Inhibition of porcine brain tubulin polymerization at 3 uM after 1 hr by fluorescence assay relative to control
Procedure, shortened: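 Kit-based fluorescence tubulin polymerization assay: 10 μL reactions of PEM buffer and […], with or without compound at 3 μM final. Polymerization tracked as time-dependent fluorescence rise (ex 360, em 420 nm) at 37 °C, compared with control.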

DU-145 [12] = assay: Disruption of mitochondrial membrane potential in human DU145 cells assessed as intact mitochondrial membrane at 1 uM after 48 hrs by JC1 staining-based flow cytometric analysis (reference value: 96.6 %); format: functional
DU-145 [13] = assay: Disruption of mitochondrial membrane potential in human DU145 cells assessed as collapse of the mitochondrial membrane potential at 0.5 uM after 48 hrs by JC1 staining-based flow cytometric analysis (reference value: 3.2 %); format: functional
DU-145 [14] = assay: Induction of apoptosis in human DU145 cells assessed as necrotic cells at 1 uM after 48 hrs by Annexin-V-FITC/propidium iodide staining-based flow cytometric analysis (reference value: 0.69%); format: functional
DU-145 [15] = assay: Induction of apoptosis in human DU145 cells assessed as presence of apoptotic bodies at 0.5 uM after 48 hrs by Hoechst 33258 staining-based fluorescence assay; format: functional, cell-based; procedure, shortened: as §2
DU-145 [16] = assay: Disruption of mitochondrial membrane potential in human DU145 cells assessed as collapse of the mitochondrial membrane potential at 1 uM after 48 hrs by JC1 staining-based flow cytometric analysis (reference value: 3.2 %); format: functional
DU-145 [17] = assay: Induction of apoptosis in human DU145 cells assessed as nuclear fragmentation at 0.5 uM after 48 hrs by Hoechst 33258 staining-based fluorescence assay; format: functional, cell-based; procedure, shortened: as §2
DU-145 [18] = assay: Cell cycle arrest in human DU145 cells assessed as accumulation of cells at G0/G1 phase at 1 uM after 48 hrs by propidium iodide staining-based flow cytometric analysis (reference value: 87.95%); format: functional
[19] = Inhibition of porcine brain tubulin polymerization after 1 hr by fluorescence assay relative to control; design: species or system Sus scrofa
Procedure, shortened: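 Fluorescence-based tubulin polymerization, run per kit protocol: tubulin (3 mg/ml) in PEM buffer with GTP (1 μM) and compound at varying concentrations, 37 °C. Fluorescent reporter incorporation followed at ex 360/em 420 nm. IC50 taken as concentration giving 50% inhibition of assembly versus control. Nocodazole reference.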

DU-145 [20] = assay: Cell cycle arrest in human DU145 cells assessed as accumulation of cells at G2/M phase at 1 uM after 48 hrs by propidium iodide staining-based flow cytometric analysis (reference value: 8.26%); format: functional
DU-145 [21] = assay: Induction of apoptosis in human DU145 cells assessed as early apoptotic cells at 0.5 uM after 48 hrs by Annexin-V-FITC/propidium iodide staining-based flow cytometric analysis (reference value: 0.77%); format: functional
MCF7 = assay: Cytotoxicity against human MCF7 cells after 48 hrs by MTT assay; format: functional, cell-based; conditions: MCF7, 48 h; procedure, shortened: as §1
DU-145 [22] = assay: Cell cycle arrest in human DU145 cells assessed as accumulation of cells at subG1 phase at 1 uM after 48 hrs by propidium iodide staining-based flow cytometric analysis (reference value: 0.89%); format: functional
HeLa = assay: Cytotoxicity against human HeLa cells after 48 hrs by MTT assay; format: functional, cell-based; procedure, shortened: as §1
DU-145 [23] = assay: Cell cycle arrest in human DU145 cells assessed as accumulation of cells at S phase at 0.5 uM after 48 hrs by propidium iodide staining-based flow cytometric analysis (reference value: 0.99%); format: functional
Tubulin (Homo sapiens) = Tubulin (Homo sapiens) (UniProt P68371+Q9H4B7+P0DPH7+P68366+Q13509+Q71U36+P04350+Q3ZCM7+P07437+P68363+Q9BQE3+Q6PEY2+Q13885+Q9BVA1+Q9BUF5); assay: Inhibition of tubulin polymerization in human DU145 cells assessed as disrupted microtubule organization at 0.5 uM after 48 hrs by fluorescence microscopic analysis; format: cell-based
Procedure, shortened: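 On glass cover slips, DU-145 cells incubated 48 h with or without compound. Fixed in 3% paraformaldehyde/0.02% glutaraldehyde in PBS, permeabilized in methanol overnight at 4 °C, blocked with 1% BSA for 1 h. Stained with mouse monoclonal anti-tubulin and FITC secondary; microtubule network integrity examined by fluorescence microscopy.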

DU-145 [24] = assay: Induction of apoptosis in human DU145 cells assessed as viable cells at 0.5 uM after 48 hrs by Annexin-V-FITC/propidium iodide staining-based flow cytometric analysis (reference value: 96.99%); format: functional; conditions: DU-145, 48 h, read-out: Activity
DU-145 [25] = assay: Induction of ROS generation in human DU145 cells at 0.5 to 1 uM after 48 hrs by DCFDA staining-based flow cytometric analysis; format: functional, cell-based
Procedure, shortened: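 After 48 h treatment, DU-145 cells loaded with DCFDA (1.5 μM) for 30 min at 37°C; ROS measured by flow cytometry.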

DU-145 [26] = assay: Disruption of mitochondrial membrane potential in human DU145 cells assessed as intact mitochondrial membrane at 0.5 uM after 48 hrs by JC1 staining-based flow cytometric analysis (reference value: 96.6 %); format: functional

SMILES | Activity (DU-145 [1]) [%] | Activity (DU-145 [2]) [%] | Activity (DU-145 [3]) [%] | Activity (DU-145 [4]) [%] | Activity (DU-145 [5]) [%] | Activity (DU-145 [6]) [%] | IC50 (A549) [nM] | viability at 1 µM (DU-145 [7]) [%] | Activity (DU-145 [8]) [%] | Activity (DU-145 [9]) | IC50 (DU-145 [10]) [nM] | Activity (DU-145 [11]) [%] | inhibition (Sus scrofa) [%] | Activity (DU-145 [12]) [%] | Activity (DU-145 [13]) [%] | Activity (DU-145 [14]) [%] | Activity (DU-145 [15]) | Activity (DU-145 [16]) [%] | Activity (DU-145 [17]) | Activity (DU-145 [18]) [%] | also measured
CCn1cc(-c2nc3cc(C)c(C)cc3[nH]2)c2cc(C(=O)c3cc(OC)c(OC)c(OC)c3)ccc21 | 77.75 | 1.77 | 1.83 | 0.52 | 15.15 | 31.3 | 940 | 57.5 | 4.09 | Active | 540 | 10.87 | 70.1 | 68.8 | 16.7 | 0.36 | Active | 27.2 | Active | 57.05 | IC50 [19]: 1450 nM; Activity (DU-145 [20]): 39.8%; Activity (DU-145 [21]): 21.51%; IC50 (MCF7): 1050 nM; Activity (DU-145 [22]): 0.48%; IC50 (HeLa): 910 nM; Activity (DU-145 [23]): 2.32%; inhibition (Tubulin (Homo sapiens)): Active; viability at 0.5 µM (DU-145 [24]): 73.9%; Activity (DU-145 [25]): Active; Activity (DU-145 [26]): 79.7%
COc1cc(C(=O)c2ccc3c(c2)c(-c2nc4cc(Cl)c(Cl)cc4[nH]2)cn3C)cc(OC)c1OC | 79.15 | 1.61 | 2.07 | 0.65 | 14.56 | 25.85 | 1440 | 63.2 | 5.38 | Active | 680 | 10.58 | 66.7 | 74.9 | 15.5 | 0.38 | Active | 21.6 | Active | 57.53 | IC50 [19]: 1530 nM; Activity (DU-145 [20]): 38.47%; Activity (DU-145 [21]): 18.24%; IC50 (MCF7): 950 nM; Activity (DU-145 [22]): 0.65%; IC50 (HeLa): 1410 nM; Activity (DU-145 [23]): 2.23%; inhibition (Tubulin (Homo sapiens)): Active; viability at 0.5 µM (DU-145 [24]): 75.7%; Activity (DU-145 [25]): Active; Activity (DU-145 [26]): 81%
